Active and inactive are the calls of the source. The rule behind the calls is not given here.
Experiments:
HCT-116 [1] = assay: Induction of DNA damage in human HCT116 cells assessed as histone H2AX phosphorylation at S139 at 1 to 5 uM after 12 hrs by western blot analysis; type: functional, cell-based
Outline: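 DNA-damage marker. HCT116 cells treated 12 h with compound or vehicle. Lysates immunoblotted with anti-H2AX S139ph, and β-actin served as the control. Relative levels were obtained by densitometric scanning; means ± SD of three separate experiments.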

[2] = target: Cellular tumor antigen p53 (Homo sapiens) (UniProt P04637); assay: Activation of p53 in human HCT116 cell at 0.1 to 5 uM after 12 hrs by western blot analysis; type: cell-based; conditions: HCT-116
Outline: (§1)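 HCT116 cells exposed 12 h to compound or vehicle, then lysed on ice in PBS with 1% NP-40, 0.5% deoxycholate, 0.1% SDS and protease inhibitors. Up to 50 µg protein run on SDS-PAGE and immunoblotted for phospho-p53 (Ser15), p53 and p21. Bands quantified by densitometry against β-actin; mean ± SD of three experiments.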

[3] = target: Cellular tumor antigen p53 (Homo sapiens) (UniProt P04637); assay: Induction of p53 activation in human HCT116 cells assessed as upregulation of p21 expression at 0.1 to 5 uM after 12 hrs by western blot analysis; type: cell-based; conditions: HCT-116; outline: as §1
Mus musculus [4] = assay: Toxicity in BALB/c mouse xenografted with human HCT116 cells assessed as body weight change at 90 mg/kg, ip measured twice per week over 22 days; type: organism-based, HCT-116; conditions: in vivo, 528 h
Mus musculus [5] = assay: Acute toxicity in ICR mouse assessed as death at 240 to 585.9 mg/kg, ip measured after 1 hr; type: organism-based; conditions: in vivo
Outline: (§2)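 Female ICR mice, single intraperitoneal injection at 585.9, 468.8, […], 300 or 240 mg/kg, or vehicle control, n = 10 per group. Deaths counted at 1 h, 4 h, daily on days 1-4 and over days 5-14. Eating, drinking, body weight and activity observed for 14 days, with survival (%) taken on day 14. LD50 calculated from mortality.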

Mus musculus [6] = assay: Acute toxicity in ICR mouse assessed as death at 240 to 375 mg/kg, ip measured after 4 hrs; type: organism-based; conditions: in vivo; outline: as §2
HCT-116 [7] = assay: Induction of apoptosis in human HCT116 cells at 0.1 uM after 48 hrs by annexin V-FITC/propidium iodide staining-based flow cytometric analysis; type: functional
Outline: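 HCT116 cells cultured overnight, then exposed in triplicate for 48 h to 0.1, 1.0 or 5.0 µM, SAHA 5.0 µM or vehicle. Stained with FITC-Annexin V/PI for 15 min at room temperature.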

[8] = target: T1, Protein deacetylase HDAC6 (Homo sapiens, UniProt Q9UBN7); assay: Inhibition of recombinant human HDAC6 using Boc-Lys (Ac)-AMC as substrate after 60 mins by fluorometric analysis
T1 sequence (Q9UBN7 whole entry): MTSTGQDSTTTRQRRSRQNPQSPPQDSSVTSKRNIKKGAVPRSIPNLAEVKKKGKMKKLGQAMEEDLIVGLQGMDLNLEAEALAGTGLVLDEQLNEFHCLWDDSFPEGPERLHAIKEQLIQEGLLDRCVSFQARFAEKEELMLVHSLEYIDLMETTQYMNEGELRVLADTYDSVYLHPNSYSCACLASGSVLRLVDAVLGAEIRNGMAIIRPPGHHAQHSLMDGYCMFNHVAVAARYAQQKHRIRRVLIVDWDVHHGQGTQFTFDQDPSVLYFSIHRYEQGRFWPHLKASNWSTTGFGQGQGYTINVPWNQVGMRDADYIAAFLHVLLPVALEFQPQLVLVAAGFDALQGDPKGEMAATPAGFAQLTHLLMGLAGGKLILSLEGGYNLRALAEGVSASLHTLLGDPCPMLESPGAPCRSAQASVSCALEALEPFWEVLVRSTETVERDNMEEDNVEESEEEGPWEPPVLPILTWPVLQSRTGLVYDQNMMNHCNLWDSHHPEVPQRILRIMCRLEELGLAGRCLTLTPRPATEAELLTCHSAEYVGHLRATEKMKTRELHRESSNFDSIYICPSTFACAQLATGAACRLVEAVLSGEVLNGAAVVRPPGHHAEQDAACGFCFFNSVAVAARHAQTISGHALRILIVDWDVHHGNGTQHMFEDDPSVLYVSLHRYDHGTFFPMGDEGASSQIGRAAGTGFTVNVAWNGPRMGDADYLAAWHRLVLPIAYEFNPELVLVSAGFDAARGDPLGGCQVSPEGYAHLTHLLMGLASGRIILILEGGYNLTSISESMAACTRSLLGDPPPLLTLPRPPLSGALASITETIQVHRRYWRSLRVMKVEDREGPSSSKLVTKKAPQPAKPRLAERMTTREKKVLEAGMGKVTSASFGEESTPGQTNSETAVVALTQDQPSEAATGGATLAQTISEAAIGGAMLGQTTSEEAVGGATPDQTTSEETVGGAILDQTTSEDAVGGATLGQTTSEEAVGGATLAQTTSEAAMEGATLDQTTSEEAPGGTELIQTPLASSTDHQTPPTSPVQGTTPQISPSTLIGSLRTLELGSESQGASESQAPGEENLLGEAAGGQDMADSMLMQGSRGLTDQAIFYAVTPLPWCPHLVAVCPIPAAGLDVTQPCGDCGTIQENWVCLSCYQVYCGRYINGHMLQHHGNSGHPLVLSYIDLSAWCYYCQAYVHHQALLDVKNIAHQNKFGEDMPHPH

Cellular tumor antigen p53 (Homo sapiens), sequence (P04637 whole entry, looked up): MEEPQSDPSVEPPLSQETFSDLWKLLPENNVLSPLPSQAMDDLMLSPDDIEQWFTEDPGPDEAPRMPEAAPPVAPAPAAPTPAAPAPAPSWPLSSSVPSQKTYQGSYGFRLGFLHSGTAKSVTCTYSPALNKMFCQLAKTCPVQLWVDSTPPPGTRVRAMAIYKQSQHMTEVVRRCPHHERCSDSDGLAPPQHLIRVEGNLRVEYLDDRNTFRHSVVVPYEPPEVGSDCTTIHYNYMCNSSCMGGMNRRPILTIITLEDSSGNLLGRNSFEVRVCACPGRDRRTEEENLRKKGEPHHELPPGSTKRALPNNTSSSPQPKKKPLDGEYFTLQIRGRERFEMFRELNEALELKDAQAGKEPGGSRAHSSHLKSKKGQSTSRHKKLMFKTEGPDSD

COc1ccc(-c2nc(NC(=O)NCCCC(=O)NO)cc3c2[nH]c2ccccc23)cc1
Activity (HCT-116 [1]): Active
Activity [2]: Active
Activity [3]: Active
Activity (Mus musculus [4]): Non-toxic
Activity (Mus musculus [5]): Non-toxic
Activity (Mus musculus [6]): Non-toxic
Activity (HCT-116 [7]): 21.6%
IC50 [8]: 34 nM

From ChEMBL document CHEMBL3745678, “Novel β-Carboline/Hydroxamic Acid Hybrids Targeting Both Histone Deacetylase and DNA Display High Anticancer Activity via Regulation of the p53 Signaling Pathway” (J Med Chem, 2015)
